In publication PMC4460194 (Current Therapeutic Research, Clinical and Experimental, 2015):
Where two headings read alike, the source gives them in different places.

Tests used:
[1] = Single-dose pharmacokinetic study of pitavastatin calcium tablets; format: in vivo, human (healthy Chinese volunteers); details: for half-life / AUC(0-inf) / AUC(0-t) / Tmax / Vd / clearance / Cmax: human, plasma
Summary of the method: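 Randomized 3-way crossover in healthy Chinese volunteers (6 male, 6 female) with 5-day washouts. Single oral 1, 2 or 4 mg tablets were given after a 12-h fast with 200 mL water; meals at 4 and 10 h. Venous samples were taken predose and from 0.25 to 36 h. Heparinised plasma was analysed by LC-MS/MS (0.287–287 ng/mL). Noncompartmental analysis: Cmax/Tmax observed; AUC0–t by linear trapezoidal rule; AUC0–∞ = AUC0–t + Ct/λ.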

[2] = format: in vivo, human (healthy Chinese volunteers); details: for Cav: 2 mg multiple dose
Summary of the method: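 Healthy Chinese volunteers (18–27 years, BMI 19–24) took a 2-mg tablet of the test compound orally once daily for 6 days. Predose samples were taken on days 3–5. On day 6, samples were taken predose and from 0.25 to 48 h. Heparinised plasma was stored at –20°C and extracted into diethyl ether-dichloromethane. LC-MS/MS range was 0.287–287 ng/mL. Noncompartmental analysis; accumulation index = AUC(multiple-dose)/AUC(single-dose).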

Tolerability assessment = format: in vivo, human (healthy Chinese volunteers); details: single doses of 1 mg, 2 mg, or 4 mg and multiple doses of 2 mg once daily for 6 days, all subjects
[3] = Stability tests of the analyte in human plasma; format: in vitro ADME
[4] = system: albumin and alpha-1-acid glycoprotein; details: primarily to albumin and alpha-1-acid glycoprotein; cited from earlier work
[5] = animal studies, tissue distribution; cited from earlier work
[6] = OATP 388GA + 388GG mutant group vs 388AA wild-type group; cited from earlier work
[7] = did not convert to Pi-LAC; cited from earlier work
[8] = multiple dose 2 mg once daily for 6 days, n = 11, mean (SD)

Which half-life ([1]; both, oral) does the source give for `O=C(O)C[C@H](O)C[C@H](O)/C=C/c1c(C2CC2)nc2ccccc2c1-c1ccc(F)cc1` [pitavastatin] here?
The half-life was ~10 h.

What about the AUC(0-inf) ([1]; both, oral, 1 mg) of the same compound?
Its AUC(0-inf) is 206 ng·h/mL.

What about the AUC(0-t) ([1]; both, oral, 1 mg) of the same compound?
The AUC(0-t) was 190 ng·h/mL.

And the Tmax ([1]; both, oral, 1 mg)?
Its Tmax is 0.63 h.

What about the Vd ([1]; both, oral, 1 mg) of the same compound?
Its Vd is 79.9 L.

And the clearance ([1]; both, oral, 1 mg)?
The clearance was 84.8 mL/min.

What about the half-life ([1]; both, oral, 1 mg) of the same compound?
Its half-life is 11 h.

And the AUC(0-inf) ([1]; both, oral, 2 mg)?
Its AUC(0-inf) is 321 ng·h/mL.

And the AUC(0-t) ([1]; both, oral, 2 mg)?
The AUC(0-t) was 308 ng·h/mL.

What about the Tmax ([1]; both, oral, 2 mg) of the same compound?
Its Tmax is 0.65 h.

And the Vd ([1]; both, oral, 2 mg)?
Its Vd is 86.9 L.

What about the clearance ([1]; both, oral, 2 mg) of the same compound?
The clearance was 108 mL/min.

What about the half-life ([1]; both, oral, 2 mg) of the same compound?
The half-life was 9.52 h.

What about the AUC(0-inf) ([1]; both, oral, 4 mg) of the same compound?
Its AUC(0-inf) is 828 ng·h/mL.

What about the AUC(0-t) ([1]; both, oral, 4 mg) of the same compound?
Its AUC(0-t) is 785 ng·h/mL.

What about the Tmax ([1]; both, oral, 4 mg) of the same compound?
The Tmax was 0.79 h.

What about the Vd ([1]; both, oral, 4 mg) of the same compound?
The Vd was 72.5 L.

What about the clearance ([1]; both, oral, 4 mg) of the same compound?
The clearance was 85.5 mL/min.

And the half-life ([1]; both, oral, 4 mg)?
The half-life was 10.4 h.

And the Tmax ([1]; both, po)?
The Tmax was ≤ 1 h.

What about the Cmax ([1]; both, po, 1 mg) of the same compound?
Its Cmax is 66.8 ng/mL.

What about the Cmax ([1]; both, po, 2 mg) of the same compound?
The Cmax was 106 ng/mL.

And the Cmax ([1]; both, po, 4 mg)?
Its Cmax is 233 ng/mL.

What about the AUC(0-t) ([1]; female, oral, 1 mg) of the same compound?
Its AUC(0-t) is 204 ng·h/mL.

What about the Cmax ([1]; female, oral, 1 mg) of the same compound?
Its Cmax is 71 ng/mL.

And the Tmax ([1]; female, oral, 1 mg)?
Its Tmax is 0.67 h.

And the Vd ([1]; female, oral, 1 mg)?
Its Vd is 73.3 L.

And the clearance ([1]; female, oral, 1 mg)?
The clearance was 77.5 mL/min.

What about the half-life ([1]; female, oral, 1 mg) of the same compound?
Its half-life is 9.69 h.

And the AUC(0-t) ([1]; female, oral, 2 mg)?
Its AUC(0-t) is 330 ng·h/mL.

What about the Cmax ([1]; female, oral, 2 mg) of the same compound?
Its Cmax is 114 ng/mL.

And the Tmax ([1]; female, oral, 2 mg)?
Its Tmax is 0.67 h.

What about the Vd ([1]; female, oral, 2 mg) of the same compound?
Its Vd is 87.5 L.

And the clearance ([1]; female, oral, 2 mg)?
The clearance was 102 mL/min.

What about the half-life ([1]; female, oral, 2 mg) of the same compound?
Its half-life is 9.95 h.

And the Cmax ([1]; female, oral, 4 mg)?
Its Cmax is 253 ng/mL.

And the Tmax ([1]; female, oral, 4 mg)?
The Tmax was 0.9 h.

What about the Vd ([1]; female, oral, 4 mg) of the same compound?
Its Vd is 72.7 L.

What about the clearance ([1]; female, oral, 4 mg) of the same compound?
The clearance was 83 mL/min.

And the half-life ([1]; female, oral, 4 mg)?
Its half-life is 11.8 h.

And the AUC(0-t) ([1]; male, oral, 1 mg)?
The AUC(0-t) was 176 ng·h/mL.

And the Cmax ([1]; male, oral, 1 mg)?
The Cmax was 62.6 ng/mL.

And the Tmax ([1]; male, oral, 1 mg)?
Its Tmax is 0.58 h.

What about the Vd ([1]; male, oral, 1 mg) of the same compound?
The Vd was 86.4 L.

What about the clearance ([1]; male, oral, 1 mg) of the same compound?
The clearance was 92 mL/min.

What about the half-life ([1]; male, oral, 1 mg) of the same compound?
The half-life was 12.3 h.

And the AUC(0-t) ([1]; male, oral, 2 mg)?
Its AUC(0-t) is 286 ng·h/mL.

And the Cmax ([1]; male, oral, 2 mg)?
Its Cmax is 98.4 ng/mL.

And the Tmax ([1]; male, oral, 2 mg)?
Its Tmax is 0.63 h.

What about the Vd ([1]; male, oral, 2 mg) of the same compound?
Its Vd is 86.4 L.

What about the clearance ([1]; male, oral, 2 mg) of the same compound?
The clearance was 114 mL/min.

What about the half-life ([1]; male, oral, 2 mg) of the same compound?
Its half-life is 9.08 h.

And the AUC(0-t) ([1]; male, oral, 4 mg)?
The AUC(0-t) was 690 ng·h/mL.

What about the Cmax ([1]; male, oral, 4 mg) of the same compound?
Its Cmax is 209 ng/mL.

What about the Tmax ([1]; male, oral, 4 mg) of the same compound?
Its Tmax is 0.65 h.

And the Vd ([1]; male, oral, 4 mg)?
The Vd was 72.2 L.

What about the clearance ([1]; male, oral, 4 mg) of the same compound?
Its clearance is 98.5 mL/min.

What about the half-life ([1]; male, oral, 4 mg) of the same compound?
Its half-life is 8.72 h.

What about the “correlation coefficient of dose-proportionality linear regression for AUC0−t” value ([1]; single dosing 1 mg, 2 mg, 4 mg) of the same compound?
Its value is 0.92.

What about the “correlation coefficient of dose-proportionality linear regression for AUC0−∞” value ([1]; single dosing 1 mg, 2 mg, 4 mg) of the same compound?
The value was 0.91.

What about the “correlation coefficient of dose-proportionality linear regression for Cmax” value ([1]; single dosing 1 mg, 2 mg, 4 mg) of the same compound?
Its value is 0.86.

What about the “accumulation index (Cmax, multiple-dose/Cmax, single-dose)” value ([2]; 2 mg multiple dose vs 2 mg single dose, mean (SD)) of the same compound?
The value was 0.85 (0.23).

What about the “accumulation index (AUC)” value ([2]; 2 mg multiple dose vs 2 mg single dose, ratio of AUC, mean (SD)) of the same compound?
The value was 0.98 (0.28).

What about the Cav ([2]; female (n = 6), mean (SD)) of the same compound?
The Cav was 11.65 (6.58) ng/mL.

What about the Cav ([2]; male (n = 5), mean (SD)) of the same compound?
The Cav was 10.32 (1.86) ng/mL.

And the “steady state of plasma pitavastatin concentration achieved” value ([2]; 2 mg once daily, day of multiple dosing)?
Its value is ~4 days.

And the “Cav (steady-state concentration)” value [2, 8]?
The value was 11.05 (4.85) ng/mL.

What about the “Cmin (steady-state trough concentration)” value [2, 8] of the same compound?
The value was 2.58 (0.92) ng/mL.

What about the tolerability (Tolerability assessment) of the same compound?
The tolerability was “well tolerated”.

And the “stability in human plasma” value ([3]; after 3 freeze-thaw cycles (80°C to room temperature))?
Its value is “stable”.

What about the “stability in human plasma” value ([3]; at −20°C for 80 days) of the same compound?
The value was “stable”.

And the “stability of processed samples” value ([3]; processed samples at room temperature for 8 hours)?
The value was “stable”.

What about the protein binding ratio [4] of the same compound?
Its protein binding ratio is 96%.

And the “liver levels relative to plasma” value [5]?
The value was “approximately 54 times”.

What about the “AUC higher than wild type” value [6] of the same compound?
Its value is “about 80%”.

What about the “Cmax higher than wild type” value [6] of the same compound?
Its value is ~71%.

And the “oral elimination lower than wild type” value [6]?
Its value is “about 35%”.

And the “stability in human plasma (conversion to Pi-LAC)” value [7]?
The value was “stable”.
